Laboratory results taken from ChEMBL document CHEMBL1154114, “7-((4-Substituted)piperazin-1-yl) derivatives of ciprofloxacin: synthesis and in vitro biological evaluation as potential antitumor agents” (Bioorg Med Chem, 2009).
Blank lines part the entries; values can stand above or below the compound they belong to.

What was measured:
[1] = Stability in phosphate buffer of pH 7.4 after 6 days; type: physicochemical; settings: read-out: Stability
In short: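 Compound dissolved at 1 mM in DMSO, diluted with phosphate buffer pH 7.4 to 1 mL, incubated sealed at 37 °C for 6 days. A t0 aliquot was held at 4 °C. HPLC with 280 nm detection and duplicate injections, with expected degradation products as references. Stability is taken as compound peak area over (compound + degradation product) peak area.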

PC-3 [2] = test: Antitumor activity against human PC3 cells after 5 days by MTT assay; type: functional, cell-based; settings: PC-3, 120 h
In short: (§1)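 Five human cancer lines (prostate PC-3, glioblastoma U373-MG, colorectal LoVo, NSCLC A549, breast MCF-7) plated at 10⁴ to 3×10⁴ cells/mL depending on cell type, allowed 24 h to attach, then cultured 120 h with or without drug at nine concentrations. MTT reduction to formazan read at 570 nm (reference 630 nm).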

[3] = Antitumor activity against human U373MG cells after 5 days by MTT assay; type: functional, cell-based, U-373MG ATCC; settings: U373 MG, 120 h; in short: as §1
LoVo [4] = test: Antitumor activity against human LoVo cells after 5 days by MTT assay; type: functional, cell-based; settings: 120 h; in short: as §1
A549 [5] = test: Antitumor activity against human A549 cells after 5 days by MTT assay; type: functional, cell-based; settings: A549, 120 h; in short: as §1
MCF7 [6] = test: Antitumor activity against human MCF7 cells after 5 days by MTT assay; type: functional, cell-based; settings: MCF7, 120 h; in short: as §1
PC-3 [7] = test: Ratio of ciprofloxacin IC50 to compound IC50 for human PC3 cells; type: functional
U373 MG = test: Ratio of ciprofloxacin IC50 to compound IC50 for human U373MG cells; type: functional, U-373MG ATCC
LoVo [8] = test: Ratio of ciprofloxacin IC50 to compound IC50 for human LoVo cells; type: functional
A549 [9] = test: Ratio of ciprofloxacin IC50 to compound IC50 for human A549 cells; type: functional
MCF7 [10] = test: Ratio of ciprofloxacin IC50 to compound IC50 for human MCF7 cells; type: functional
[11] = Toxicity in ip dosed B6D2F1 mouse assessed as maximum tolerated dose after 28 days; type: organism-based; settings: in vivo
In short: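 Healthy mice, three per group, each given a single ip dose and observed for up to 28 days. The MTD index is the highest single dose given without causing any deaths in the group.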

MCF7 [12] = test: Inhibition of human MCF7 cell proliferation; type: functional, cell-based
[13] = Inhibition of human RPMI8226/S cell proliferation; type: functional, cell-based
G-quadruplex DNA = test: Interaction with G-quadruplex DNA assessed by polymerase stop assay
HT-29 [14] = test: Inhibition of human HT-29 cell proliferation; type: functional, cell-based
[15] = molecular target: DNA topoisomerase 2-alpha (Homo sapiens) (UniProt P11388); test: Inhibition of human topoisomerase 2 assessed as conversion of catenated to decatenated form of kDNA
Chain of DNA topoisomerase 2-alpha (Homo sapiens) (P11388 whole entry): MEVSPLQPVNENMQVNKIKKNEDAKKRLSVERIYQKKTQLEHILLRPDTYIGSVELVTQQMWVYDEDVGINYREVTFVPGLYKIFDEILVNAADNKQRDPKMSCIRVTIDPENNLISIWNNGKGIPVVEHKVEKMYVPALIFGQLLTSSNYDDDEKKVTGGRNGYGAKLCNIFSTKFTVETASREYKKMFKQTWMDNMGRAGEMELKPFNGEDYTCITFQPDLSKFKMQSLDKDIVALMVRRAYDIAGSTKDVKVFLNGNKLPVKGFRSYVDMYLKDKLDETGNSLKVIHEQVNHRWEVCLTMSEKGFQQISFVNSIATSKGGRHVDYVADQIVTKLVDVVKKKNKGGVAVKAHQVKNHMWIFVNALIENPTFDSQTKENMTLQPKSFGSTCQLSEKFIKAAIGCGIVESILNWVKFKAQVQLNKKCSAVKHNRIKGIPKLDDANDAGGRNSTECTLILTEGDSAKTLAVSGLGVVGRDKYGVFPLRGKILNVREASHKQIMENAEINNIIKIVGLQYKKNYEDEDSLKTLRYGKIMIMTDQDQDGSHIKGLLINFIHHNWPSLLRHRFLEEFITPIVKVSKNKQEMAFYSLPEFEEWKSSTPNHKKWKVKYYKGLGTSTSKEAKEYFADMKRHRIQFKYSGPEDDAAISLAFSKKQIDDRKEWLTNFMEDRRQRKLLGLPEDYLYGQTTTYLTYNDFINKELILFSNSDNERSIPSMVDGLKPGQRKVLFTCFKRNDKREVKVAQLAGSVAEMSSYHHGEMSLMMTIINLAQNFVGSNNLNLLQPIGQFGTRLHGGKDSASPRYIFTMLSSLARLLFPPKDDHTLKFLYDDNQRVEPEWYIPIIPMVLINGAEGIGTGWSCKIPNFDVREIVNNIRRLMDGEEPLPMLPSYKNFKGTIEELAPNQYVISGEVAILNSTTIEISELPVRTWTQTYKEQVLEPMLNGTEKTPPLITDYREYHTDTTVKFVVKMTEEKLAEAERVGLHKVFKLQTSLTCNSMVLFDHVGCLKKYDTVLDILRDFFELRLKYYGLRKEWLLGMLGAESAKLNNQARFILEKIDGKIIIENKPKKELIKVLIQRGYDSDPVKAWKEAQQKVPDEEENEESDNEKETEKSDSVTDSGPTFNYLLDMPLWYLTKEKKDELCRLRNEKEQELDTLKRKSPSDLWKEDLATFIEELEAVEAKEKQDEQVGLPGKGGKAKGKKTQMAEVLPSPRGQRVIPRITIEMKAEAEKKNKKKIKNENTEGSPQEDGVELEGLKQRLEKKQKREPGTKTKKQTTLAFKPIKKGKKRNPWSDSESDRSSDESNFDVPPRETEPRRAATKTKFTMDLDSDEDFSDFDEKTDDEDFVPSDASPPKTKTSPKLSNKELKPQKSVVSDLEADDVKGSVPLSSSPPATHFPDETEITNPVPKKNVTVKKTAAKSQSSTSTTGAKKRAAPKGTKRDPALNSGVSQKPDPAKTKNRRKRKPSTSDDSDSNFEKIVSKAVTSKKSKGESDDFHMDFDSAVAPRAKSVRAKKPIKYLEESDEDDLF

NCI-H226 = test: Inhibition of human NCI-H226 cell proliferation; type: functional, cell-based
[16] = Inhibition of human MDA231 cell proliferation; type: functional, cell-based; settings: MDA-MB-231
[17] = molecular target: DNA topoisomerase 2-alpha (Homo sapiens) (UniProt P11388); test: Inhibition of human topoisomerase 2-mediated DNA unwinding activity
DU-145 = test: Inhibition of human DU145 cell proliferation; type: functional, cell-based
B16 = test: Inhibition of mouse B16 cell proliferation; type: functional, cell-based
A549 [18] = test: Antitumor activity against human A549 cells after 3 days by MTT assay; type: functional, cell-based; settings: A549, 72 h
HCT-8 = test: Antitumor activity against human HCT8 cells after 3 days by MTT assay; type: functional, cell-based; settings: HCT-8, 72 h
MCF7 [19] = test: Antitumor activity against human MCF7 cells after 3 days by MTT assay; type: functional, cell-based; settings: MCF7, 72 h
HT-29 [20] = test: Antitumor activity against human HT-29 cells after 3 days by MTT assay; type: functional, cell-based; settings: HT-29, 72 h
[21] = Inhibition of human […] cell proliferation; type: functional, cell-based
P388 = test: Inhibition of mouse P388 cell proliferation; type: functional, cell-based
HeLa [22] = test: Inhibition of human HeLa cell proliferation assessed as bromodeoxyuridine incorporation during DNA synthesis after 48 hrs by ELISA; type: functional, cell-based
MG-63 = test: Inhibition of human MG63 cell proliferation assessed as bromodeoxyuridine incorporation during DNA synthesis after 48 hrs by ELISA; type: functional, cell-based; settings: MG-63, 48 h
NCI-H460 [23] = test: Inhibition of human NCI-H460 cell proliferation by sulphorodhamine B assay; type: functional, cell-based
HeLa [24] = test: Inhibition of human HeLa cell proliferation; type: functional, cell-based
MCF7 [25] = test: Inhibition of human MCF7 cell proliferation by MTT assay; type: functional, cell-based
MCF7 [26] = test: Inhibition of human MCF7 cell proliferation after 5 days by MTT assay; type: functional, cell-based; settings: MCF7, 120 h; in short: as §1
A-431 = test: Inhibition of human A431 cell proliferation by MTT assay; type: functional, cell-based
EJ = test: Inhibition of human EJ cell proliferation by MTT assay; type: functional, cell-based
SW480 = test: Inhibition of human SW480 cell proliferation by MTT assay; type: functional, cell-based
KB = test: Inhibition of human KB cell proliferation by MTT assay; type: functional, cell-based
SK-MEL = test: Inhibition of human SK-MEL cell proliferation by MTT assay; type: functional, cell-based
MC3T3-E1 = test: Inhibition of mouse MC3T3-E1 cell proliferation after 48 to 72 hrs; type: functional, cell-based
[27] = Inhibition of mouse NIH/3T3 cell proliferation by MTT assay; type: cell-based; settings: NIH3T3
V79 = test: Inhibition of chinese hamster V79 cell proliferation assessed as bromodeoxyuridine incorporation during DNA synthesis after 48 hrs by ELISA; settings: Cricetulus griseus, V79, 48 h
K562 = test: Inhibition of human K562 cell proliferation by sulphorodhamine B assay; type: functional, cell-based
NCI-H460 [28] = test: Induction of apoptosis in human NCI-H460 cells at 120 uM by sulphorodhamine B assay; type: functional
[29] = molecular target: DNA topoisomerase 2-alpha (Homo sapiens) (UniProt P11388); test: Inhibition of topoisomerase 2-mediated DNA relaxation activity in human HeLa cells by Oomori method; type: cell-based

Structure (SMILES): O=C(O)c1cn(C2CC2)c2cc(N3CCN(C(=O)CCl)CC3)c(F)cc2c1=O
remaining at 144 h [1]: > 99%
IC50 (PC-3 [2]): 8 µM
IC50 [3]: 4 µM
IC50 (LoVo [4]): 17 µM
IC50 (A549 [5]): 10 µM
IC50 (MCF7 [6]): 23 µM
Ratio IC50 (PC-3 [7]): 5
Ratio IC50 (U373 MG): 5
Ratio IC50 (LoVo [8]): 5
Ratio IC50 (A549 [9]): 5
Ratio IC50 (MCF7 [10]): 5
MTD at 672 h [11]: > 80 mg/kg

IC50 (MCF7 [12]): 1 µM
IC50 (G-quadruplex DNA): 0.7 µM
Structure (SMILES): N[C@H]1CCN(c2c(F)cc3c(=O)c(C(=O)O)cn4c3c2Oc2c-4ccc3c2ccc2ccccc23)C1
IC50 [13]: 0.7 µM

IC50 (MCF7 [12]): 0.5 µM
IC50 (G-quadruplex DNA): 0.06 µM
Structure (SMILES): N[C@@H]1CCN(c2c(F)cc3c(=O)c(C(=O)O)cn4c3c2Oc2c-4ccc3c2ccc2ccccc23)C1
IC50 [13]: 0.3 µM

Structure (SMILES): CC(C)(C)OC(=O)N1CCN(c2cc3c(cc2F)c(=O)c(C(=O)O)cn3C2CC2)CC1
remaining at 144 h [1]: > 99%
IC50 (PC-3 [2]): 26 µM
IC50 [3]: 35 µM
IC50 (LoVo [4]): 40 µM
IC50 (A549 [5]): 18 µM
IC50 (MCF7 [6]): 13 µM
Ratio IC50 (PC-3 [7]): 2
Ratio IC50 (U373 MG): 2
Ratio IC50 (LoVo [8]): 2
Ratio IC50 (A549 [9]): 2
Ratio IC50 (MCF7 [10]): 2
MTD at 672 h [11]: > 80 mg/kg

IC50 (HT-29 [14]): 0.03 µM
Activity [15]: 0.2 µM
IC50 (NCI-H226): 0.01 µM
Activity [17]: 3 µM
Structure (SMILES): N[C@@H]1CCN(c2c(F)cc3c(=O)c(C(=O)O)cn4c3c2Oc2c-4ccc3ccccc23)C1
IC50 [16]: 0.005 µM

IC50 (HT-29 [14]): 0.05 µM
Activity [15]: 0.5 µM
IC50 (DU-145): 0.06 µM
IC50 (B16): 0.2 µM
IC50 (NCI-H226): 0.03 µM
Activity [17]: 10 µM
Structure (SMILES): N[C@H]1CCN(c2c(F)cc3c(=O)c(C(=O)O)cn4c3c2Oc2c-4ccc3ccccc23)C1
IC50 [16]: 0.08 µM

IC50 (A549 [18]): 1.3 µM
IC50 (HCT-8): 0.3 µM
IC50 (MCF7 [19]): 0.8 µM
IC50 (HT-29 [20]): 0.5 µM
IC50 (HT-29 [14]): 0.2 µM
Activity [15]: 0.5 µM
IC50 (DU-145): 0.2 µM
Activity [17]: 50 µM
IC50 (P388): 0.05 µM
IC50 (MCF7 [12]): 0.7 µM
Structure (SMILES): NC1CCN(c2c(F)cc3c(=O)c(C(=O)O)cn4c3c2Oc2ccccc2-4)C1 (configuration not stated)
IC50 [21]: 0.7 µM
IC50 [13]: 0.3 µM

Structure (SMILES): O=C(O)c1cn(C2CC2)c2cc(N3CCNCC3)c(F)cc2c1=O [CIPROFLOXACIN]
IC50 (PC-3 [2]): 143 µM
IC50 [3]: 96 µM
IC50 (LoVo [4]): 89 µM
IC50 (A549 [5]): 280 µM
IC50 (MCF7 [6]): 476 µM
MTD at 672 h [11]: > 80 mg/kg
IC50 (HeLa [22]): 800 µM
IC50 (MG-63): 480 µM
IC50 (NCI-H460 [23]): 60 µM
IC50 (HeLa [24]): 270 µM
IC50 (MCF7 [25]): 199 µM
IC50 (MCF7 [26]): 76 µM
IC50 (A-431): 135 µM
IC50 (EJ): 202 µM
IC50 (SW480): 128 µM
IC50 (KB): 160 µM
IC50 (SK-MEL): 196 µM
IC50 (MC3T3-E1): 120 µM
IC50 [27]: > 1000 µM
IC50 (V79): > 1000 µM
IC50 (K562): > 150 µM
Activity (NCI-H460 [28]): 35%
Activity [29]: 104 µM
